Our source for the IC50 values is ChEMBL document CHEMBL1129038, “Studies on selectin blocker. 1. Structure-activity relationships of sialyl Lewis X analogs” (J Med Chem, 1996).

In test [1] the target is T1, L-selectin (Homo sapiens, UniProt P14151).
T1 sequence (P14151 whole entry): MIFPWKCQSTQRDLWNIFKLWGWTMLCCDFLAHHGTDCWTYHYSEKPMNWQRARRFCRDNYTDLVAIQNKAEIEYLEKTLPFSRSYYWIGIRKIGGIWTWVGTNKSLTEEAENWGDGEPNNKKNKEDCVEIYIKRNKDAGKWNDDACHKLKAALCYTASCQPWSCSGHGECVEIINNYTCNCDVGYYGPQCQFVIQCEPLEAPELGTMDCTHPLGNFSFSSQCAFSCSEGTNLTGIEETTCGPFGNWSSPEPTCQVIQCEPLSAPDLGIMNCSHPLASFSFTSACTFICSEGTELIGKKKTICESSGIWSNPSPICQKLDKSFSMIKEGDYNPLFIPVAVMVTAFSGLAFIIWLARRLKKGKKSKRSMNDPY
Nature of the test: Inhibitory activity against human chimeric L-selectin-Ig. The method, boiled down:
(§1)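 Competition against binding of the sLeX pentasaccharide ceramide ligand to purified selectin-Ig. The fusions carry the lectin, EGF and two complement regulatory repeats on the human IgG1 hinge/Fc and were expressed in COS7 (transient) or CHO (stable) cells. The P-selectin cDNA came from HUVEC mRNA and the L-selectin cDNA from Jurkat mRNA, both by RT-PCR.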

The target of test [2] is T2, E-selectin (Homo sapiens, UniProt P16581).
T2 sequence (P16581 whole entry): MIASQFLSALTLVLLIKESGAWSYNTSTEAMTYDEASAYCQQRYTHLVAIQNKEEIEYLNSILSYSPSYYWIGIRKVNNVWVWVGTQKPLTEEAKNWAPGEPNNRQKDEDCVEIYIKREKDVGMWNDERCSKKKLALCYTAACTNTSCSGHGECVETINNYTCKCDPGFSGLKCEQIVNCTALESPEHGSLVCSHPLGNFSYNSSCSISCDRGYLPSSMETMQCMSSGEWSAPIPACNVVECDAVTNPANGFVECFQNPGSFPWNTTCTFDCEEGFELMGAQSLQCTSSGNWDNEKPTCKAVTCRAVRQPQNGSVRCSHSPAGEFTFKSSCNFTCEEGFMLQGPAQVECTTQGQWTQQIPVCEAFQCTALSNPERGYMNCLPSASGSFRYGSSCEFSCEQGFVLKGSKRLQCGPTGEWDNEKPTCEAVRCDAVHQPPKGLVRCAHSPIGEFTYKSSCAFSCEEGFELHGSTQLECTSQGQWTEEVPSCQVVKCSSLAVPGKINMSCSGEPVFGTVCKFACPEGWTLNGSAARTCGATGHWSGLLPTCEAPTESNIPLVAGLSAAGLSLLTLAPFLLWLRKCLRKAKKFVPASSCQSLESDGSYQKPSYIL
Nature of the test: Inhibitory activity against human chimeric E-selectin-Ig. The method, boiled down:
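Competitive ELISA. sLeX-pentaceramide was adsorbed at 100 pmol per well and blocked with 5% BSA-PBS. E-selectin-Ig fusion (lectin, EGF and two complement regulatory repeats on human IgG1 hinge/CH2/CH3; cDNA from HUVEC mRNA) was precomplexed 30 min with biotin-anti-human IgG(Fc)/streptavidin-alkaline phosphatase. Compound at 100, 25, 6.25 or 1.56 µM final was preincubated with the complex 30 min, then 37 °C for 45 min. pNPP read at 405 nm; duplicates.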

Test [3] addresses T3, P-selectin (Homo sapiens, UniProt P16109).
T3 sequence (P16109 whole entry): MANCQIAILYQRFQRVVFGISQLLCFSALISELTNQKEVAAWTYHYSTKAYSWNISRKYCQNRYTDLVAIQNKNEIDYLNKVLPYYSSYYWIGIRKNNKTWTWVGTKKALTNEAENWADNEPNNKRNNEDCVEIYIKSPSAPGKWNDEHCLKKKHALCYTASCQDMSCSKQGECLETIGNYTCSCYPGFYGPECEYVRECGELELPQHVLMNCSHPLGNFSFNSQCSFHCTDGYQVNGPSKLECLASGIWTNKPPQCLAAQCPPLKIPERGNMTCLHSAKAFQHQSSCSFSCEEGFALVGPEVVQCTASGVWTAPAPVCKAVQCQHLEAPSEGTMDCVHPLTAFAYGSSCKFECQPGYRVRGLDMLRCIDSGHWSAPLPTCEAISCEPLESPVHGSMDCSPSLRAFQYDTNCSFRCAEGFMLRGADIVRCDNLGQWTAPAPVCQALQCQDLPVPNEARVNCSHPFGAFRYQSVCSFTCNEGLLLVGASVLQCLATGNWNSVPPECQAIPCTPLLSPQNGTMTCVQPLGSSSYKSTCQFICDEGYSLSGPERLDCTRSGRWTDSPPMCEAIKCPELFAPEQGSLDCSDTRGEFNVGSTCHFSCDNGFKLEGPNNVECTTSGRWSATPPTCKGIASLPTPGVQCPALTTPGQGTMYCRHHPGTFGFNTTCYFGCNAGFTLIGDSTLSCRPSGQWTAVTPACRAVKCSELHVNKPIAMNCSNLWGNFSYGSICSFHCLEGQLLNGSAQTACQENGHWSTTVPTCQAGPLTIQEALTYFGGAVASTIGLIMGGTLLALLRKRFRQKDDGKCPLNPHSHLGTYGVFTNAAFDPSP
Briefly: Inhibitory activity against human chimeric Selectin P-Ig. The method, boiled down:
as §1

The structures appear in SMILES notation.

`CC(=O)N[C@H]1[C@H]([C@H](O)[C@H](O)CO)O[C@@](O[C@@H]2[C@H](O)[C@@H](O)[C@H](O[C@H]3[C@H](O[C@@H]4O[C@@H](C)[C@@H](O)[C@@H](O)[C@@H]4O)[C@@H](O)CO[C@@H]3CO)O[C@@H]2O)(C(=O)O)C[C@@H]1O`: the IC50 (usually the point on the concentration scale where inhibition reaches its midpoint) in test [1] is 220 µM; in test [2], 240 µM; in test [3] it was more than 1000 µM.

With `C[C@@H]1O[C@@H](O[C@@H]2CCO[C@H](CO)[C@H]2O[C@@H]2O[C@H](CO)[C@H](O)[C@H](OP(=O)(O)O)[C@H]2O)[C@@H](O)[C@H](O)[C@@H]1O`, the IC50 was 420 µM in test [1], more than 1000 µM in test [2] and more than 1000 µM in test [3].

With `C[C@@H]1O[C@@H](O[C@@H]2CCO[C@H](CO)[C@H]2O[C@@H]2O[C@H](CO)[C@H](O)[C@H](OS(=O)(=O)O)[C@H]2O)[C@@H](O)[C@H](O)[C@@H]1O`, the IC50 in test [1] was more than 1000 µM; in test [2] it was more than 1000 µM; in test [3], 560 µM.

As for `CC(=O)N[C@H]1CO[C@H](CO)[C@@H](O[C@@H]2O[C@H](CO)[C@H](O)[C@H](OS(=O)(=O)O)[C@H]2O)[C@@H]1O[C@@H]1O[C@@H](C)[C@@H](O)[C@@H](O)[C@@H]1O`, the 50% inhibitory concentration (IC50) in test [1], in test [2] and in test [3] was more than 1000 µM in each case.

Regarding `C[C@@H]1O[C@@H](O[C@H]2[C@H](O[C@@H]3O[C@H](CO)[C@H](O)[C@H](OS(=O)(=O)O)[C@H]3O)[C@@H](CO)OC[C@@H]2O)[C@@H](O)[C@H](O)[C@@H]1O`, the IC50 in test [1] was more than 1000 µM; in test [2], more than 1000 µM; in test [3], 670 µM.

Regarding `CC(=O)N[C@H]1[C@H]([C@H](O)[C@H](O)CO)O[C@@](O[C@H]2[C@@H](O)[C@@H](CO)O[C@@H](O[C@@H]([C@H](O[C@@H]3O[C@@H](C)[C@@H](O)[C@@H](O)[C@@H]3O)[C@H](C=O)NC(C)=O)[C@H](O)CO)[C@@H]2O)(C(=O)O)C[C@@H]1O` [SIALYL LEWIS X], the IC50 in test [1] is more than 1000 µM; in test [2], 600 µM; in test [3], more than 1000 µM.
